# Sampled rows, rich in hits. Any-hit rate of the full collection: about 3.5%.
# ERAP1 HTS inh – inhibitors of human ERAP1 aminopeptidase | actives 0.15% (n = 340,000) | recombinant ERAP1, Leu-AMC fluorescence, 60 min | Q9NZ08 | inhibition, % at 10.7 µM;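 active = mean replicate inhibition of at least 30%, or all replicates individually reaching that 30% level; inactive = mean below 30% and not every replicate reaching it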;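 also: 0% = neutral control wells and 100% = L-leucinethiol positive control wells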
# Ecoli rRNA inh – inhibitors of bacterial rRNA selective over humanized ribosomes; E. coli WT GFP vs humanized-ribosome RFP mutants, fluorescence, 24 h; active compounds read low; DMSO median 0, no signal -100; GFP signal change (wild-type ribosome), % (no concentration beside the values); actives 1.6% (n = 350,000);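 active = significant combined selectivity score with lowered wild-type GFP, culture density cut under 30%, mutant RFP and density less affected; inactive = any of these conditions unmet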
# Cneo AK release – Cryptococcus neoformans lysis via adenylate kinase release. C. neoformans lysis, adenylate kinase release luminescence, 4 h; normalised: neutral wells 0, clomiphene wells 100. lysis activity, % at 15 µM. actives 0.2% (n = 360,000). AID 651654;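 active = mean lysis activity across replicates of at least 80%, whatever share of replicates individually reach that level; inactive = mean lysis activity below 80%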
#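 Test system: log-phase Cryptococcus neoformans yeast cells. Input: 5 × 10^6 yeast cells/mL. Medium: fresh YPD growth medium. Doses: single dose. Incubation: static 4 h at 37 °C with compound, 1 h detection. Measured by: luminescent adenylate kinase detection reagent. Read-out: signal increase indicating cell lysis. Benchmarks: Clomiphene.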
# HIV Env fusion – inhibitors of HIV Env-mediated cell fusion | inhibition, % at 12.3 µM | HeLa-JRFL Env/CEM21 cell fusion, luciferase | actives 1.1% (n = 360,000) | AID 651610;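 active = mean replicate inhibition score of at least 50 and every replicate individually at or above 50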;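 also: 0% = plate neutral controls and 100% = maraviroc near 300 nM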
# PGC1a acetyl inh – PGC1a acetylation modulation, inhibitor mode | U2OS PGC1a acetylation, AlphaScreen anti-acetyl-lysine; with virally co-expressed GCN5 acetyltransferase | inhibition, % at 15.6 µM | actives 0.17% (n = 350,000) | AID 651687;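 active = every replicate shows inhibition of at least 40%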;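 also: 0% = neutral control wells and 100% = positive control wells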
# FGF22 binding – binders of recombinant human FGF22 by thermal shift. SYPRO orange fluorescence; percent of sucrose octasulfate shift, DMSO zero. activity (Tm shift, normalised), % at 9.99 µM. actives 1.5% (n = 340,000);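 active = mean Tm shift, scaled 0 neutral to 100 positive control, at about 1.3% or above, every replicate too, limit read from the data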
# Target sequence (Q9HCT0 whole entry, looked up): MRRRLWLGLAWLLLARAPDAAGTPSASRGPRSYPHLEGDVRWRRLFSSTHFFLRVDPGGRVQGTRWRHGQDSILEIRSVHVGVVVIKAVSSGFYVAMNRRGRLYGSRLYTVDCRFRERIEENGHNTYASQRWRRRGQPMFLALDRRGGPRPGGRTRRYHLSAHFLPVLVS
# An asterisk follows results filed as active; x = not tested or not shown; [ ] = dose if it differs, or a comment.
SMILES,ERAP1 HTS inh,Ecoli rRNA inh,Cneo AK release,HIV Env fusion,PGC1a acetyl inh,FGF22 binding
CSCC[C@@H](C(=O)NCCCCCCCCCCC(=O)N1CCN(C(=O)OC(C)(C)C)CC1)n1cc(CCO)nn1,2.0,-18.9,-4.9,2.8,-14.9,-0.1
O=C(CSc1nc2ccccc2n1CC(=O)N1CCCC1)Nc1nccs1,1.9,5.0,-0.6,x,1.7,0.2
O=C(CCCn1c(=O)[nH]c2cc(Cl)ccc2c1=O)NCCC1=CCCCC1,x,x,-0.7,-18.5,-73.3,x
C=CCC(=O)N1CCCC(CNC(=O)c2ccc(-c3ccccc3)cc2)C1 (stereo unspecified),-2.5,-24.7,-3.1,8.3,-13.5,-0.2
Cc1cccn2cc(-c3cc4ccccc4oc3=O)nc12,0.9,1.9,0.5,13.2,6.8,43.0*
Cc1ccc(NC(=O)CCc2nnc(SCC(=O)Nc3ccccc3C)n2C)cc1Cl,0.7,3.7,6.3,x,x,x
Cc1[nH]c2ccccc2c1C(=O)CSc1nc2ccccc2[nH]1,-2.2,-27.5*,-1.1,x,3.1,-0.2
COc1ccc(NC(=O)CN2C(=O)C(C)SC(C)C2=O)cc1 (stereo unspecified),-2.1,12.8,x,-0.9,x,-0.1
CCOC(=O)C1=C(C)NC2=C(C(=O)c3ccccc32)C1c1ccc(O)cc1 (stereo unspecified),x,x,x,5.0,x,x
COc1cccc(-c2nc(N3CCN(C)CC3)c3ccccc3n2)c1O,-3.5,-22.8*,x,-61.9,-14.6,0.2
COc1ccccc1-c1ccc2c(c1)C(C)(Cc1ccc(F)c(Cl)c1)C(=O)N2 (stereo unspecified),-7.0,x,-0.3,95.9*,x,0.3
O=C(C[C@@H]1C[C@@H]2c3cc(NC(=O)NC4CCCCC4)ccc3O[C@@H]2[C@H](CO)O1)NCCc1ccccc1,0.3,-2.4,x,x,x,x
O=C(C1CCOCC1)N1CC[C@@H]2[C@H]1c1cc(Br)ccc1N[C@@H]2CO,-4.1,4.6,87.3*,x,11.4,-0.3
C[C@H](CO)N1C[C@H](C)[C@H](CN(C)S(=O)(=O)c2cccs2)OCCCC[C@H](C)Oc2ccc(NS(=O)(=O)c3ccc(Cl)cc3)cc2C1=O,-1.5,1.7,0.1,47.4[16.7 µM],-11.7,1.2*
Nc1cc(=O)[nH]c(SCCSc2ccccc2)n1,-0.1,-7.0,3.1,58.4*,0.1,0.1
CCOc1ccc(NC(=O)CCN2CCN(S(=O)(=O)c3ccc(Cl)cc3)CC2)cc1,7.2,-4.0,8.1,x,-14.9,0.0
COc1ccc(COCC(O)CN2CCC(C(N)=O)CC2)cc1OC (stereo unspecified),-4.9,4.0,x,40.2,x,43.6*
COc1ccccc1NC(=O)Nc1cccc(C)n1,6.9,-2.2,7.1,34.6,8.2,-0.1
C[C@H](CO)N1C[C@H](C)[C@H](CN(C)CC2CCCCC2)Oc2ncc(-c3ccc(F)cc3)cc2C1=O,-14.6,5.7,-2.3,-17.9[16.7 µM],0.5,-0.3
C[C@@H]1CCCCO[C@H](CN(C)Cc2ccc(C(F)(F)F)cc2)[C@@H](C)CN([C@H](C)CO)C(=O)c2cc(NC(=O)Cc3ccccc3)ccc2O1,x,2.2,-3.6,11.6[16.7 µM],14.1,0.3
CCN1CCN(Cc2oc(CO)cc(=O)c2O)CC1,x,x,0.5,-25.4,3.7,x
Fc1ccc(-c2nc3c(-c4ccccc4)cnn3cc2CCN2CCOCC2)cc1,2.2,-18.4,x,4.2,-2.4,-0.3
COc1ccc2nc(SCC(=O)N(C)CC(=O)Nc3ccc(F)cc3)[nH]c2c1,-2.9,-1.4,x,-98.4,x,0.0
O=C(Nc1cccc(Cl)c1)Nc1nc(-c2ccccc2)cs1,6.1,-34.0,x,-9.3,4.2,1.0
CCOc1cccc(C(=O)Nc2ccc(N3CCCC3)cc2)c1,0.1,-19.1*,2.2,-2.9,6.4,-0.2
CN(Cc1cccs1)c1ncnc2sccc12,x,x,x,70.1*,x,x
O=C1CC(c2cccc([N+](=O)[O-])c2)c2ccc3ccccc3c2N1 (stereo unspecified),x,x,-1.4,93.1*,x,x
CC1CC(C(F)(F)F)n2nc(C(=O)O)cc2N1 (stereo unspecified),-1.5,9.1,-0.3,35.9,x,x

# Screening results (PubChem BioAssay)
